Experimental data published in ChEMBL document CHEMBL1138358, “Synthesis and in vivo antitumor evaluation of 2-methoxyestradiol 3-phosphate, 17-phosphate, and 3,17-diphosphate” (J Med Chem, 2007).

Assays:
HCT-116 = experiment: Cytotoxicity against human HCT116 cells; format: functional
SF-539 = experiment: Cytotoxicity against human SF539 cells; format: functional
UACC-62 = experiment: Cytotoxicity against human UACC62 cells; format: functional
DU-145 = experiment: Cytotoxicity against human DU145 cells; format: functional
MDA-MB-435 = experiment: Cytotoxicity against human MDA-MB-435 cells; format: functional
HOP-62 = experiment: Cytotoxicity against human HOP62 cells; format: functional
OVCAR-3 = experiment: Cytotoxicity against human OVCAR-3 cells; format: functional
SN12C = experiment: Cytotoxicity against human SN12C cells; format: functional
Plasma [1] = experiment: Drug level in Sprague-Dawley rat plasma at 1 mg/kg, iv assessed as 2-methoxyestradiol level after 15 mins; format: ADME, organism-based; set-up: dose 1 mg/kg, route intravenous; settings: in vivo, 0.25 h
Summary of the method: (§1)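 Jugular-cannulated Sprague–Dawley rats were fasted overnight and given a single tail-vein dose in 45% (w/v) hydroxypropyl-β-cyclodextrin in water (0.5 mg/mL, 2 mL/kg). K-EDTA blood was drawn via the cannula and the plasma was frozen below −20 °C. Plasma was acidified with formic acid and analysed by negative-ion ESI LC-MS/MS (MRM). Standard curves were spiked into rat plasma.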

Plasma [2] = experiment: Drug level in Sprague-Dawley rat plasma at 1 mg/kg, iv assessed as 2-methoxyestrone level after 30 mins; format: ADME, organism-based; set-up: dose 1 mg/kg, route intravenous; settings: in vivo, 0.5 h; summary of the method: as §1
Plasma [3] = experiment: Drug level in Sprague-Dawley rat plasma at 1 mg/kg, iv assessed as 2-methoxyestrone level after 15 mins; format: ADME, organism-based; set-up: dose 1 mg/kg, route intravenous; settings: in vivo, 0.25 h; summary of the method: as §1
Plasma [4] = experiment: Drug level in Sprague-Dawley rat plasma at 1 mg/kg, iv assessed as 2-methoxyestradiol level after 120 mins; format: ADME, organism-based; set-up: dose 1 mg/kg, route intravenous; settings: in vivo, 2 h; summary of the method: as §1
Plasma [5] = experiment: Drug level in Sprague-Dawley rat plasma at 1 mg/kg, iv assessed as 2-methoxyestradiol level after 5 mins; format: ADME, organism-based; set-up: dose 1 mg/kg, route intravenous; settings: in vivo; summary of the method: as §1
[6] = Drug level in Sprague-Dawley rat plasma at 1 mg/kg, iv after 15 mins; format: ADME, organism-based; set-up: dose 1 mg/kg, route intravenous; summary of the method: as §1
Plasma [7] = experiment: Drug level in Sprague-Dawley rat plasma at 1 mg/kg, iv assessed as 2-methoxyestradiol level after 60 mins; format: ADME, organism-based; set-up: dose 1 mg/kg, route intravenous; settings: in vivo, 1 h; summary of the method: as §1
Plasma [8] = experiment: Drug level in Sprague-Dawley rat plasma at 1 mg/kg, iv assessed as 2-methoxyestrone level after 120 mins; format: ADME, organism-based; set-up: dose 1 mg/kg, route intravenous; settings: in vivo, 2 h; summary of the method: as §1
Plasma [9] = experiment: Drug level in Sprague-Dawley rat plasma at 1 mg/kg, iv assessed as 2-methoxyestradiol level after 30 mins; format: ADME, organism-based; set-up: dose 1 mg/kg, route intravenous; settings: in vivo, 0.5 h; summary of the method: as §1
[10] = Drug level in Sprague-Dawley rat plasma at 1 mg/kg, iv after 60 mins; format: ADME, organism-based; set-up: dose 1 mg/kg, route intravenous; summary of the method: as §1
[11] = Drug level in Sprague-Dawley rat plasma at 1 mg/kg, iv after 5 mins; format: ADME, organism-based; set-up: dose 1 mg/kg, route intravenous; summary of the method: as §1
[12] = Drug level in Sprague-Dawley rat plasma at 1 mg/kg, iv after 120 mins; format: ADME, organism-based; set-up: dose 1 mg/kg, route intravenous; summary of the method: as §1
Plasma [13] = experiment: Drug level in Sprague-Dawley rat plasma at 1 mg/kg, iv assessed as 2-methoxyestrone level after 5 mins; format: ADME, organism-based; set-up: dose 1 mg/kg, route intravenous; settings: in vivo; summary of the method: as §1
[14] = Drug level in Sprague-Dawley rat plasma at 1 mg/kg, iv after 30 mins; format: ADME, organism-based; set-up: dose 1 mg/kg, route intravenous; summary of the method: as §1
Plasma [15] = experiment: Drug level in Sprague-Dawley rat plasma at 1 mg/kg, iv assessed as 2-methoxyestrone level after 60 mins; format: ADME, organism-based; set-up: dose 1 mg/kg, route intravenous; settings: in vivo, 1 h; summary of the method: as §1
[16] = system: Lewis lung carcinoma cell line; experiment: Antitumor activity against LLC cells inoculated in C57BL/6J mouse assessed as lung weight at 100 mg/kg, ip qd for 12 days; format: functional; settings: route intraperitoneal
Summary of the method: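 LLC cells in exponential growth were harvested by brief trypsinization (1 min, 37 °C), washed, and resuspended at 5 × 10⁵ cells/mL in Ca²⁺/Mg²⁺-free PBS before injection into SPF-housed mice. From day 3 after injection, groups of 10 mice were dosed ip daily for 12 days. On day 15, mean lung weight was corrected for non-tumor-bearing lung weight. T/C = (A − C)/(B − C).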

[17] = system: Lewis lung carcinoma cell line; experiment: Antitumor activity against LLC cells inoculated in C57BL/6J mouse assessed as lung weight at 200 mg/kg, ip qd for 12 days; format: functional; settings: route intraperitoneal
Summary of the method: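 LLC cells in exponential growth were harvested by brief trypsinization (0.25% trypsin, 0.02% EDTA, 1 min, 37 °C), washed and resuspended at 5 × 10⁵ cells/mL in Ca²⁺/Mg²⁺-free PBS. Mice were housed under SPF conditions, with 10 per group. From day 3 after tumor cell injection, compound was given ip daily for 12 days. On day 15, mean lung weight was corrected for non-tumor-bearing lung weight. T/C = (A − C)/(B − C) versus vehicle (0.1 mL).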

CCOP(=O)(OCC)Oc1cc2c(cc1OC)[C@H]1CC[C@]3(C)[C@@H](OP(=O)(OCC)OCC)CC[C@H]3[C@@H]1CC2
GI50 (HCT-116): 20.4 µM
GI50 (SF-539): 19.5 µM
GI50 (UACC-62): 11.5 µM
GI50 (DU-145): 13.8 µM
GI50 (MDA-MB-435): 56.2 µM
GI50 (HOP-62): 21.9 µM
GI50 (OVCAR-3): 55 µM
GI50 (SN12C): 16.6 µM

CCOP(=O)(OCC)O[C@H]1CC[C@H]2[C@@H]3CCc4cc(O)c(OC)cc4[C@H]3CC[C@]12C
GI50 (HCT-116): 19 µM
GI50 (SF-539): 19.5 µM
GI50 (UACC-62): 14.4 µM
GI50 (MDA-MB-435): 13.2 µM
GI50 (OVCAR-3): 15.1 µM
GI50 (SN12C): 17.4 µM

COc1cc2c(cc1O)CC[C@@H]1[C@@H]2CC[C@]2(C)[C@@H](OP(=O)(O)O)CC[C@@H]12
GI50 (HCT-116): 87.1 µM
Cp (Plasma [1]): 0.015 µg/mL
GI50 (SF-539): 75.9 µM
GI50 (UACC-62): 38 µM
Cp (Plasma [2]): 0.005 µg/mL
Cp (Plasma [3]): 0.005 µg/mL
Cp (Plasma [4]): 0.005 µg/mL
Cp (Plasma [5]): 0.0341 µg/mL
concentration at 0.25 h [6]: 0.351 µg/mL
Cp (Plasma [7]): 0.005 µg/mL
Cp (Plasma [8]): 0.005 µg/mL
Cp (Plasma [9]): 0.0092 µg/mL
GI50 (MDA-MB-435): 20 µM
concentration at 1 h [10]: 0.0212 µg/mL
concentration at 5 min [11]: 1.32 µg/mL
concentration at 2 h [12]: 0.0069 µg/mL
Cp (Plasma [13]): 0.005 µg/mL
concentration at 0.5 h [14]: 0.138 µg/mL
GI50 (SN12C): > 100 µM
Cp (Plasma [15]): 0.005 µg/mL

COc1cc2c(cc1OP(=O)([O-])O)CC[C@@H]1[C@@H]2CC[C@]2(C)[C@@H](O)CC[C@@H]12.[Na+]
GI50 (HCT-116): 1.45 µM
Cp (Plasma [1]): 0.0573 µg/mL
GI50 (SF-539): 0.66 µM
GI50 (UACC-62): 1.32 µM
Cp (Plasma [2]): 0.0088 µg/mL
Cp (Plasma [3]): 0.0127 µg/mL
Activity [16]: 0.44 g
Cp (Plasma [4]): 0.005 µg/mL
Cp (Plasma [5]): 0.1534 µg/mL
concentration at 0.25 h [6]: 0.0313 µg/mL
Cp (Plasma [7]): 0.0053 µg/mL
Cp (Plasma [8]): 0.005 µg/mL
Cp (Plasma [9]): 0.0223 µg/mL
GI50 (DU-145): 2.95 µM
GI50 (MDA-MB-435): 0.11 µM
concentration at 1 h [10]: 0.0012 µg/mL
concentration at 5 min [11]: 0.366 µg/mL
concentration at 2 h [12]: < 0.001 µg/mL
GI50 (HOP-62): 0.69 µM
Cp (Plasma [13]): 0.0163 µg/mL
GI50 (OVCAR-3): 0.34 µM
concentration at 0.5 h [14]: 0.0071 µg/mL
GI50 (SN12C): 1.31 µM
Cp (Plasma [15]): 0.0027 µg/mL
Activity [17]: 0.23 g

COc1cc2c(cc1O)CC[C@@H]1[C@@H]2CC[C@]2(C)C(=O)CC[C@@H]12
Cp (Plasma [4]): 0.005 µg/mL

COc1cc2c(cc1OP(=O)(O)O)CC[C@@H]1[C@@H]2CC[C@]2(C)[C@@H](OP(=O)(O)O)CC[C@@H]12
GI50 (HCT-116): > 100 µM
GI50 (UACC-62): > 100 µM
GI50 (DU-145): > 100 µM
GI50 (MDA-MB-435): > 100 µM
GI50 (HOP-62): > 100 µM
GI50 (OVCAR-3): > 100 µM
GI50 (SN12C): > 100 µM

COc1cc2c(cc1O)CC[C@@H]1[C@@H]2CC[C@]2(C)[C@@H](O)CC[C@@H]12 [2-METHOXYESTRADIOL]
GI50 (HCT-116): 0.47 µM
Cp (Plasma [1]): 0.168 µg/mL
GI50 (SF-539): 0.32 µM
GI50 (UACC-62): 0.36 µM
Cp (Plasma [2]): 0.0054 µg/mL
Cp (Plasma [3]): 0.005 µg/mL
Cp (Plasma [4]): 0.005 µg/mL
Cp (Plasma [5]): 0.764 µg/mL
concentration at 0.25 h [6]: 0.168 µg/mL
Cp (Plasma [7]): 0.0113 µg/mL
Cp (Plasma [8]): 0.005 µg/mL
Cp (Plasma [9]): 0.0447 µg/mL
GI50 (DU-145): 1.8 µM
GI50 (MDA-MB-435): 0.08 µM
concentration at 1 h [10]: 0.0113 µg/mL
concentration at 5 min [11]: 0.764 µg/mL
concentration at 2 h [12]: 0.005 µg/mL
GI50 (HOP-62): 0.7 µM
Cp (Plasma [13]): 0.0063 µg/mL
GI50 (OVCAR-3): 0.21 µM
concentration at 0.5 h [14]: 0.0447 µg/mL
GI50 (SN12C): 0.95 µM
Cp (Plasma [15]): 0.005 µg/mL
Activity [17]: 0.44 g
